# Compound activity deposited in PubChem by several laboratories.
# Only some compounds are listed: those with a hit (about 3.8% of all), similar ones and a draw of the others.
# CHO parental Ca – counter-screen: ATP calcium response change in parental CHO cells; parental CHO-K1, ATP-induced calcium, Fluo-8 fluorescence; inhibition, % at 5.6 µM; hit rate 0.63% among 330,000; AID 463079;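 active means inhibition above that plate's mean sample inhibition plus 3 SD, cut at about 26% in these data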;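 further: 0% = ATP-challenged DMSO wells and 100% = DMSO wells without ATP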
#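 material = parental CHO cells | also added = ATP as calcium-mobilizing challenge | dosing = single point at 5.6 µM | detection = intracellular calcium via Fluo-8 no-wash fluorescent dye | read-out = % inhibition | benchmarks = low control ATP plus DMSO, high control DMSO only | repeats = one well per compound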
# MPTP inh – inhibitors of mitochondrial permeability transition pore; isolated mouse mitochondria, Ca2+ swelling absorbance, 30 min; inhibition, % at 10 µM; hit rate 1.4% among 360,000; AID 602449;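 active means inhibition of 50% or more, scaled per plate between neutral and stimulator controls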;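 further: 0% = DMSO wells given calcium and 100% = 1 mM EGTA wells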
# OX1R antag-1 – antagonists of human orexin 1 receptor (OX1R). O43613. inhibition, % at 6.6 µM. OX1R-expressing cells, FRET antagonist read-out. hit rate 1.8% among 330,000; in the data active means inhibition mostly above about 38%, no sharp cut-off; inactive means mostly below about 40%;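 further: 0% = agonist challenge alone and 100% = reference antagonist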
# Target sequence (O43613 whole entry, looked up): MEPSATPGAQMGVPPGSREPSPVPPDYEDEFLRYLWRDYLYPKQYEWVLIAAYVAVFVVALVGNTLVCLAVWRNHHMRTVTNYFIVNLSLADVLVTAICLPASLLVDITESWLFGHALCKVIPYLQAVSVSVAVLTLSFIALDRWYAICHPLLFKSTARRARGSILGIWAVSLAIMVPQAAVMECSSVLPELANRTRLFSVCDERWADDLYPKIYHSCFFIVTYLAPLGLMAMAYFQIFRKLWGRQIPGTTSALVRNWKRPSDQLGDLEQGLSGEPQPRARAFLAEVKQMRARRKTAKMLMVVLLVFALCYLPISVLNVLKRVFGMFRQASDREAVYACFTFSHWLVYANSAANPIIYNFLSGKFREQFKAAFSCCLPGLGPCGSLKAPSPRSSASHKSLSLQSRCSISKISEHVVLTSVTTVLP
# OX1R antag-2 – antagonists of human orexin 1 receptor; inhibition, % at 5 µM; hit rate 0.43% among 330,000; CHO/OX1R cells, Fluo-8 calcium fluorescence, orexin A; O43613;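 active means inhibition above its plate's threshold, mean inhibition of all tested compounds on the plate plus 3 SD, cut at about 37% in these data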;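 further: 0% = orexin A challenge wells and 100% = SB-334867-A antagonist wells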
# GPR7 antagonist – human neuropeptides B/W receptor 1 antagonism; GPR7-expressing cells, fluorescence antagonist assay; inhibition, % at 4.4 µM; hit rate 1.1% among 290,000; AID 1861; in the data active means inhibition above about 16%, passing the limit was not always enough;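 further: cells stimulated with the agonist NPW; 0% = agonist with vehicle and 100% = vehicle without agonist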
# An asterisk follows results filed as active; . = no result shown.
SMILES,CHO parental Ca,MPTP inh,OX1R antag-1,OX1R antag-2,GPR7 antagonist
CCCCNC(=O)COc1ccccc1[N+](=O)[O-],2,-1,8,-5,-6
Cc1nc(-c2ccncc2)sc1C(=O)Nc1ccc(Br)cc1,-24,-2,45,-42,-1
Cc1cccc(NC(=O)c2ccc(Cl)c(S(=O)(=O)N3CCc4ccccc43)c2)n1,-14,-1,35*,27,.
O=[N+]([O-])c1ccc(-c2nnc3n2CCCCC3)cc1,-6,1,32*,-16,1
Cc1cccc(NC(=S)NC(C)CCc2ccccc2)c1 (stereo not given),-17,30,12,-11,4
CCOC(=O)N1CCN(C(=O)c2cn(-c3ccc(C)c(C)c3)c(=O)c3ccccc23)CC1,.,0,.,.,75*
O=[N+]([O-])c1ccc(NCCCNS(=O)(=O)c2ccc(Cl)cc2)c(Cl)c1,7,23,16,-1,54*
CCOC(=O)CNC(=O)CN1CCC(c2nc3ccccc3[nH]2)CC1,13,-1,7,-10,4
N#Cc1nc(Cc2ccccc2)oc1NCc1ccccc1Cl,36*,1,32,22,10
Cc1noc(C)c1CCC(=O)N1CCCC(N2CCN(c3ccc(F)cc3)CC2)C1 (stereo not given),-19,0,5,-4,-9
COc1ccc(O)c(-c2cc(-c3ccccc3Cl)[nH]n2)c1,-8,5,6,-9,-18
CCCc1nc2ccccc2n1Cc1ccccc1OC,-7,-2,19,-33,-3
Cc1nc(-c2coc3cc(OCC(=O)O)ccc3c2=O)cs1,-6,-2,8,-2,-8
O=C(CC1SC(=O)N(Cc2cccc3ccccc23)C1=O)Nc1nccs1 (stereo not given),-27,-1,62*,-12,10
C#CCOCCOCCOCCNc1nc(N2CCN(C(=O)CCCCCCCCCCNC(=O)[C@H]([C@@H](C)CC)n3cc(CCCCCN)nn3)CC2)nc(N2CCN(C(=O)CCCCCCCCCCNC(=O)[C@H](CO)n3cc(CCCCCN)nn3)CC2)n1,68*,-4,8,21,.
COc1cc(C)ccc1S(=O)(=O)NC(=O)C1(C)CCN1C(=O)Cc1ccc(Cl)cc1Cl (stereo not given),.,-1,.,.,.
Cc1ccc2nc(/C(C#N)=C\c3cc(C)n(-c4cccc([N+](=O)[O-])c4)c3C)[nH]c2c1,2,-1,59*,-2,-12
COc1ccccc1C(=O)NNC(=S)NC(=O)c1cccs1,18,2,34,20,-4
CC(=O)C(=Nc1ccccc1Cl)NNc1ccc(Cl)cc1,-3,7,77*,-17,-7
CCOc1ccc(C(=O)/C=C/c2cn(CN3CCN(C)CC3)c3ccccc23)cc1,-23,2,57*,14,10
Cc1ccc(NC(=S)NCc2ccc(S(N)(=O)=O)cc2)cc1Cl,5,30,2,1,20*
C(#CCN1CCC(Cc2ccccc2)CC1)COCCOCc1ccccc1,-19,7,21,-9,13
CCc1cc(-c2[nH]ncc2-c2ccc([N+](=O)[O-])cc2)c(O)cc1OC,60*,5,17,-10,-1
CCN1C(=O)C(CC(=O)Nc2ccc(OC)cc2)N(Cc2ccc3c(c2)OCO3)C1=S (stereo not given),-12,0,24,-13,7
COc1ccc(N(CC(=O)NCc2ccccc2)S(=O)(=O)c2c(C)noc2C)cc1,-12,1,12,-5,4
SMILES,CHO parental Ca,MPTP inh,OX1R antag-1,OX1R antag-2,GPR7 antagonist
N#C/C(=C\c1ccc(Cl)cc1)c1n[nH]c(Cn2cncn2)n1,-9,0,12,-2,-3
Cn1c(SCC(=O)N/N=C/C=C/c2ccco2)nc2ccccc21,-16,2,26,-18,-11
Brc1ccc(NCc2cccc3ccccc23)nc1,-14,2,11,-27,-6
Cc1[nH]c2ccccc2c1C(=O)CN1C(=O)NC2(CC(C)CC(C)(C)C2)C1=O (stereo not given),-7,1,19,-2,19*
C=CCN=c1scc(-c2ccc(F)cc2)n1/N=C/c1ccccn1,-13,10,14,-26,-6
CCOC(=O)[C@@H]1[C@H]2COc3cc(OC)ccc3[C@@H]2N2C(=O)N(c3ccc(C(F)(F)F)cc3)C(=O)[C@@]12C,-19,1,28,-15,6
Cc1onc(-c2c(Cl)cccc2Cl)c1C(=O)N1CCCc2ccccc21,-23,0,55*,33,-11
Nc1c(-c2ccccc2)c(CN2CCOCC2)nn1-c1ccc(F)cc1,-17,1,19,-15,-5
COc1ccccc1C(=O)Nc1cccc2c1CCCC2,-19,0,27*,-5,-7
CC[N+]1=C(C)C(C)(C)c2cc(C)ccc21,64*,3,43,70*,1
O=C(C[C@H]1C=C[C@@H](NS(=O)(=O)c2ccccc2)[C@@H](CO)O1)NCc1ccc(Cl)c(Cl)c1,.,3,.,.,.
COc1ccccc1C(=O)Oc1ccc(C(C)(C)C)cc1,41*,3,3,-10,-5
CSC1=NC(=O)/C(=C\c2cccc3ccccc23)S1,-3,4,64,-4,-5
